Results published in ChEMBL document CHEMBL1124035, “1-Amino-substituted 4-methyl-5H-pyrido[4,3-b]indoles (gamma-carbolines) as tricyclic analogues of ellipticines: a new class of antineoplastic agents” (1988).

Key:
Calf thymus DNA = experiment: Apparent DNA affinity constant; format: nucleic-acid assay; conditions: Bos taurus
Method in brief: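 Apparent DNA affinity constant was measured by competition with ethidium bromide. Buffer was 20 mM Na2HPO4/NaH2PO4, 0.1 M NaCl, 1 mM EDTA, pH 7.4, with calf thymus DNA at 10 μg/mL. Values are given in 10^6 M⁻¹.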

L1210 = experiment: Ability to reduce the cell count to 50% in L1210 culture cells; format: functional; conditions: Mus musculus, read-out: ID50 (the source's name)
Method in brief: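 L1210 cells in exponential growth in RPMI 1640 with 2 mM glutamine, penicillin/streptomycin and 10% FCS, 37 °C, 5% CO2. Drugs dissolved in distilled water were added to cells at 0.8 × 10^5 cells/mL for 48 h, then cells were counted. ID50 is the concentration halving cell proliferation versus controls, from regression of dose-response data; mean of two independent experiments.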

Mus musculus [1] = experiment: Antitumor activity against P388 leukemia in mice at a dose of 6 mg/kg administered intraperitoneally for 5 days; format: functional; conditions: route intraperitoneal
Method in brief: (§1)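 CDF1 hybrid male or female mice, 10 per group, were inoculated ip on day 0 with 10^6 viable P388 leukemia cells. Drug in distilled water was given ip (0.1 mL/10 g body weight) daily on days 1-5, with vehicle, 5-fluorouracil and BD 84 controls given the same way. T/C = median survival of treated/controls × 100; T/C > 128% counted as significant.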

Mus musculus [2] = experiment: Antitumor activity against P388 leukemia in mice at a dose of 50 mg/kg administered intraperitoneally for 5 days; format: functional; conditions: route intraperitoneal; method in brief: as §1
Mus musculus [3] = experiment: Antitumor activity against P388 leukemia in mice at a dose of 12 mg/kg administered intraperitoneally for 5 days; format: functional; conditions: route intraperitoneal
Method in brief: (§2)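 CDF1 hybrid male or female mice, 10 per group, were inoculated ip with 10^6 viable P388 cells on day 0. Drugs in distilled water were given ip (0.1 mL/10 g body weight) daily D1-5. Vehicle, 5-fluorouracil and BD 84 were given the same way. T/C = median survival day of treated / controls × 100; T/C > 128% was significant; cures counted at D60.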

Mus musculus [4] = experiment: Antitumor activity against P388 leukemia in mice at a dose of 100 mg/kg administered intraperitoneally for 5 days; format: functional, organism-based; set-up: dose 100 mg/kg; method in brief: as §2
Mus musculus [5] = experiment: Antitumor activity against P388 leukemia in mice at a dose of 24 mg/kg administered intraperitoneally for 5 days; format: functional; conditions: route intraperitoneal; method in brief: as §1

Row | K aff (Calf thymus DNA) [M⁻¹] | IC50 (L1210) [nM] | Structure (SMILES) | T/C (Mus musculus [1]) [%] | T/C (Mus musculus [2]) [%] | T/C (Mus musculus [3]) [%] | T/C (Mus musculus [4]) | T/C (Mus musculus [5]) [%]
1 | 350000 | 310 | CCN(CC)CCCCNc1ncc(C)c2c1c1cc(O)ccc1n2C | – | – | – | – | –
2 | 300000 | 500 | COc1ccc2c(c1)c1c(NCCCN3CCCC3)ncc(C)c1n2C | – | – | – | – | –
3 | 160000 | 720 | CCN(CC)CCCNc1ncc(C)c2c1c1ccccc1n2C | 105 | 131 | 110 | Toxic | 118
